# Measurements reported in ChEMBL document CHEMBL4689842, “EUbOPEN Chemogenomics Library wave 1” (2021).
# System: U2OS
# Assay: Multiplex assay against U2OS
# Type: toxicity, cell-based
# Settings: human
# Summary of the method: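 Hoechst33342, BioTracker Green Microtubule Cytoskeleton Dye, MitoTracker Red and Annexin V Alexa Fluor 680 were added to live cells at seeding, and imaging on a CQ1 microscope at 37°C and 5% CO2 followed compound addition. Gating by CellPathfinder machine learning separated cells into Hoechst high-intensity objects or normal cells, then normal cells into healthy, pyknosed or fragmented nuclei, then pyknosed cells into mitotic or apoptotic. Per cents of healthy-nucleus cells are reported for the tubulin, mitochondrial-mass and membrane-permeability phenotypes.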
# [1] = 12 h, 1 µM, compound concentration 1 uM, replicate 1
# [2] = 12 h, 1 µM, compound concentration 1 uM, replicate 2
# [3] = 12 h, 10 µM, compound concentration 10 uM, replicate 1
# [4] = 12 h, 10 µM, compound concentration 10 uM, replicate 2
# [5] = 24 h, 1 µM, compound concentration 1 uM, replicate 1
# [6] = 24 h, 1 µM, compound concentration 1 uM, replicate 2
# [7] = 24 h, 10 µM, compound concentration 10 uM, replicate 1
# [8] = 24 h, 10 µM, compound concentration 10 uM, replicate 2
smiles,measurement,setting,value
CCN(CC)CCCCNc1ncc2cc(-c3cc(OC)cc(OC)c3)c(NC(=O)NC(C)(C)C)nc2n1 [PD-173074],Population Apoptotic (%),[1],53%
same,Population Fragmented Nuclei (%),[1],27%
same,Population Healthy Nuclei (%),[1],4%
same,Population Hoechst High Intensity Objects (%),[1],56%
same,Population Membrane Permeable-Phenotype (%),[1],66%
same,Population Mitochondria Different-Phenotype (%),[1],16%
same,Population Mitotic Cells (%),[1],46%
same,Population Normal (%),[1],43%
same,Population Pyknosed Nuclei (%),[1],67%
same,Population Tubulin-Different-Phenotype (%),[1],33%
same,Total Cell Count,[1],280
same,Population Apoptotic (%),[2],54%
same,Population Fragmented Nuclei (%),[2],31%
same,Population Healthy Nuclei (%),[2],11%
same,Population Hoechst High Intensity Objects (%),[2],55%
same,Population Membrane Permeable-Phenotype (%),[2],64%
same,Population Mitochondria Different-Phenotype (%),[2],29%
same,Population Mitotic Cells (%),[2],45%
same,Population Normal (%),[2],44%
same,Population Pyknosed Nuclei (%),[2],57%
same,Population Tubulin-Different-Phenotype (%),[2],47%
same,Total Cell Count,[2],186
same,Population Fragmented Nuclei (%),[3],20%
same,Population Healthy Nuclei (%),[3],52%
same,Population Hoechst High Intensity Objects (%),[3],19%
same,Population Membrane Permeable-Phenotype (%),[3],39%
same,Population Mitochondria Different-Phenotype (%),[3],27%
same,Population Normal (%),[3],80%
same,Population Pyknosed Nuclei (%),[3],26%
same,Population Tubulin-Different-Phenotype (%),[3],92%
same,Total Cell Count,[3],206
same,Population Apoptotic (%),[4],21%
same,Population Fragmented Nuclei (%),[4],33%
same,Population Healthy Nuclei (%),[4],34%
same,Population Hoechst High Intensity Objects (%),[4],30%
same,Population Membrane Permeable-Phenotype (%),[4],37%
same,Population Mitochondria Different-Phenotype (%),[4],51%
same,Population Mitotic Cells (%),[4],78%
same,Population Normal (%),[4],69%
same,Population Pyknosed Nuclei (%),[4],31%
same,Population Tubulin-Different-Phenotype (%),[4],73%
same,Total Cell Count,[4],129
same,Population Apoptotic (%),[5],70%
same,Population Fragmented Nuclei (%),[5],17%
same,Population Healthy Nuclei (%),[5],8%
same,Population Hoechst High Intensity Objects (%),[5],60%
same,Population Membrane Permeable-Phenotype (%),[5],71%
same,Population Mitochondria Different-Phenotype (%),[5],28%
same,Population Mitotic Cells (%),[5],29%
same,Population Normal (%),[5],39%
same,Population Pyknosed Nuclei (%),[5],74%
same,Population Tubulin-Different-Phenotype (%),[5],57%
same,Total Cell Count,[5],298
same,Population Apoptotic (%),[6],71%
same,Population Fragmented Nuclei (%),[6],30%
same,Population Healthy Nuclei (%),[6],15%
same,Population Hoechst High Intensity Objects (%),[6],63%
same,Population Membrane Permeable-Phenotype (%),[6],84%
same,Population Mitochondria Different-Phenotype (%),[6],38%
same,Population Mitotic Cells (%),[6],28%
same,Population Normal (%),[6],36%
same,Population Pyknosed Nuclei (%),[6],53%
same,Population Tubulin-Different-Phenotype (%),[6],69%
same,Total Cell Count,[6],168
same,Population Apoptotic (%),[7],35%
same,Population Fragmented Nuclei (%),[7],16%
same,Population Healthy Nuclei (%),[7],54%
same,Population Hoechst High Intensity Objects (%),[7],17%
same,Population Membrane Permeable-Phenotype (%),[7],20%
same,Population Mitochondria Different-Phenotype (%),[7],48%
same,Population Mitotic Cells (%),[7],64%
same,Population Normal (%),[7],82%
same,Population Pyknosed Nuclei (%),[7],29%
same,Population Tubulin-Different-Phenotype (%),[7],74%
same,Total Cell Count,[7],202
same,Population Apoptotic (%),[8],45%
same,Population Fragmented Nuclei (%),[8],26%
same,Population Healthy Nuclei (%),[8],33%
same,Population Hoechst High Intensity Objects (%),[8],21%
same,Population Membrane Permeable-Phenotype (%),[8],18%
same,Population Mitochondria Different-Phenotype (%),[8],52%
same,Population Mitotic Cells (%),[8],54%
same,Population Normal (%),[8],78%
same,Population Pyknosed Nuclei (%),[8],40%
same,Population Tubulin-Different-Phenotype (%),[8],59%
same,Total Cell Count,[8],113
Cc1nc(Nc2n[nH]c3c2CN(C(=O)N[C@H](CN(C)C)c2ccccc2)C3(C)C)c2sccc2n1 [PF-03758309],Population Apoptotic (%),[1],47%
same,Population Fragmented Nuclei (%),[1],9%
same,Population Healthy Nuclei (%),[1],79%
same,Population Hoechst High Intensity Objects (%),[1],2%
same,Population Membrane Permeable-Phenotype (%),[1],9%
same,Population Mitochondria Different-Phenotype (%),[1],21%
same,Population Mitotic Cells (%),[1],52%
same,Population Normal (%),[1],97%
same,Population Pyknosed Nuclei (%),[1],11%
same,Population Tubulin-Different-Phenotype (%),[1],21%
same,Total Cell Count,[1],234
same,Population Apoptotic (%),[2],20%
same,Population Fragmented Nuclei (%),[2],10%
same,Population Healthy Nuclei (%),[2],78%
same,Population Hoechst High Intensity Objects (%),[2],15%
same,Population Membrane Permeable-Phenotype (%),[2],5%
same,Population Mitochondria Different-Phenotype (%),[2],18%
same,Population Mitotic Cells (%),[2],80%
same,Population Normal (%),[2],84%
same,Population Pyknosed Nuclei (%),[2],10%
same,Population Tubulin-Different-Phenotype (%),[2],24%
same,Total Cell Count,[2],118
same,Population Apoptotic (%),[3],53%
same,Population Fragmented Nuclei (%),[3],16%
same,Population Healthy Nuclei (%),[3],54%
same,Population Hoechst High Intensity Objects (%),[3],3%
same,Population Membrane Permeable-Phenotype (%),[3],18%
same,Population Mitochondria Different-Phenotype (%),[3],37%
same,Population Mitotic Cells (%),[3],46%
same,Population Normal (%),[3],97%
same,Population Pyknosed Nuclei (%),[3],28%
same,Population Tubulin-Different-Phenotype (%),[3],75%
same,Total Cell Count,[3],173
same,Population Apoptotic (%),[4],75%
same,Population Fragmented Nuclei (%),[4],20%
same,Population Healthy Nuclei (%),[4],63%
same,Population Hoechst High Intensity Objects (%),[4],18%
same,Population Membrane Permeable-Phenotype (%),[4],12%
same,Population Mitochondria Different-Phenotype (%),[4],59%
same,Population Mitotic Cells (%),[4],25%
same,Population Normal (%),[4],81%
same,Population Pyknosed Nuclei (%),[4],16%
same,Population Tubulin-Different-Phenotype (%),[4],85%
same,Total Cell Count,[4],112
same,Population Apoptotic (%),[5],58%
same,Population Fragmented Nuclei (%),[5],11%
same,Population Healthy Nuclei (%),[5],80%
same,Population Hoechst High Intensity Objects (%),[5],3%
same,Population Membrane Permeable-Phenotype (%),[5],17%
same,Population Mitochondria Different-Phenotype (%),[5],19%
same,Population Mitotic Cells (%),[5],41%
same,Population Normal (%),[5],96%
same,Population Pyknosed Nuclei (%),[5],8%
same,Population Tubulin-Different-Phenotype (%),[5],25%
same,Total Cell Count,[5],292
same,Population Apoptotic (%),[6],38%
same,Population Fragmented Nuclei (%),[6],16%
same,Population Healthy Nuclei (%),[6],71%
same,Population Hoechst High Intensity Objects (%),[6],13%
same,Population Membrane Permeable-Phenotype (%),[6],12%
same,Population Mitochondria Different-Phenotype (%),[6],29%
same,Population Mitotic Cells (%),[6],61%
same,Population Normal (%),[6],86%
same,Population Pyknosed Nuclei (%),[6],12%
same,Population Tubulin-Different-Phenotype (%),[6],33%
same,Total Cell Count,[6],121
same,Population Apoptotic (%),[7],78%
same,Population Fragmented Nuclei (%),[7],25%
same,Population Healthy Nuclei (%),[7],38%
same,Population Hoechst High Intensity Objects (%),[7],12%
same,Population Membrane Permeable-Phenotype (%),[7],44%
same,Population Mitochondria Different-Phenotype (%),[7],64%
same,Population Mitotic Cells (%),[7],21%
same,Population Normal (%),[7],88%
same,Population Pyknosed Nuclei (%),[7],36%
same,Population Tubulin-Different-Phenotype (%),[7],88%
same,Total Cell Count,[7],202
same,Population Apoptotic (%),[8],85%
same,Population Fragmented Nuclei (%),[8],19%
same,Population Healthy Nuclei (%),[8],50%
same,Population Hoechst High Intensity Objects (%),[8],25%
same,Population Membrane Permeable-Phenotype (%),[8],38%
same,Population Mitochondria Different-Phenotype (%),[8],82%
same,Population Mitotic Cells (%),[8],14%
same,Population Normal (%),[8],74%
same,Population Pyknosed Nuclei (%),[8],30%
same,Population Tubulin-Different-Phenotype (%),[8],82%
same,Total Cell Count,[8],121
